This is a sample that favours compounds with a hit; in the whole collection about 2.9% have one here.
PRMT1 FP inh: blocks human protein arginine methyltransferase 1 | recombinant PRMT1, activity-based probe fluorescence polarization | inhibition, % at 2.79 µM | 1.3% of 370,000 active | AID 652257;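 active = inhibition above about 21% made by adding two undisclosed values, limit read from the data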
Target sequence (Q99873 whole entry, looked up): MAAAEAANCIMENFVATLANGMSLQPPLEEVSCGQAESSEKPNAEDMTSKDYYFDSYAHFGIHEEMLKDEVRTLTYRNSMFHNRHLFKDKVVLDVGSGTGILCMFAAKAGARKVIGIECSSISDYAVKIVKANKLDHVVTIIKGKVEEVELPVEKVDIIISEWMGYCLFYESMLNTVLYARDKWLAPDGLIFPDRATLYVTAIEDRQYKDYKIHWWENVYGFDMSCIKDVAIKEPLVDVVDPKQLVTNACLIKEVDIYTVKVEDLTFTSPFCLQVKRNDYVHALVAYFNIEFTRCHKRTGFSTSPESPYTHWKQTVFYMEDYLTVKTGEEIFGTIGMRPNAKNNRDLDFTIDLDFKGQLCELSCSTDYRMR
HTRA1 inhibitor: blocks human HTRA1 serine peptidase. Q92743. recombinant HTRA1, FP-rhodamine activity-based probe, fluorescence polarization. AID 504803. inhibition, % at 5.96 µM. 0.5% of 340,000 active; in the data active = inhibition above about 36%;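 note: 0% = enzyme with DMSO and 100% = wells lacking enzyme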
TCR CD3 inh: blocks the human TCR-CD3 interaction | 0.37% of 360,000 active | TAMRA-labeled TCR probe fluorescence, biochemical | inhibition, % at 9.4 µM;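 note: recombinant mutant TCR 2C K166C tagged with TAMRA read by polarization; 0% = receptor in buffer alone and 100% = receptor with positive control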
SIAE primary: blocks human sialic acid acetylesterase | Q9HAT2 | SIAE FP-Rh probe binding, fluorescence polarization | inhibition, % at 9.66 µM | 0.69% of 370,000 active | AID 1053197;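 active = inhibition above a cutoff: mean of compounds within the control limits plus 3 SD of those, cut at about 17% in these data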;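 note: 0% = plate median of compound wells and 100% = probe without SIAE protein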
ATG4B inhibitor: ATG4B (human) cysteine protease inhibition; Q9Y4P1; ATG4B cleavage of LC3-PLA2, NBD-HPC fluorescence, 1 h; inhibition, % at 8.33 µM; 0.51% of 340,000 active; AID 504462; in the data active = inhibition above about 40%
ABHD4 inh: inhibitors of mouse ABHD4. purified mABHD4, FP-Rh probe fluorescence polarization. 0.54% of 370,000 active. inhibition, % at 8.92 µM;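 active = inhibition exceeding the mean over every tested compound plus 3 SD, cut at about 30% in these data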;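 note: 0% = plate median of compound wells and 100% = S159A mutant with DMSO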
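system = mouse ABHD4 enzyme, wild type | medium = HEPES pH 7.0, NaCl, Pluronic buffer | also added = FP-Rh probe | incubation = Enzyme–compound pre-incubation 45 min, then probe 60 min, both 25 °C | technique = fluorescence polarization, excitation 525 nm, emission 598 nm, BODIPY TMR filters | controls = S159A mutant high control, sample median low control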
BSA probe FL: BSA probe counter-screen for TCR-CD3 inhibitors; 10% of 1,200 active; AID 652035; shares compounds with TCR CD3 inh; inhibition, % at 9.4 µM; TAMRA-labeled BSA probe fluorescence counterscreen; in the data active = inhibition above about 23%;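 note: 0% = buffer low control and 100% = reference high control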
TCR-CD3 inh conf: TCR-CD3 interaction inhibition, confirmation; 48% of 1,200 active; inhibition, % at 9.4 µM; TAMRA-labeled TCR probe fluorescence binding assay; AID 652036; shares compounds with TCR CD3 inh
PRMT1 inh conf: PRMT1 (human) inhibition, FP confirmation | 42% of 3,300 active | inhibition, % at 2.79 µM | recombinant His-PRMT1, activity-based probe fluorescence polarization | shares compounds with PRMT1 FP inh;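 active = mean inhibition across replicates above the hit cutoff derived for the earlier primary screen, cut at about 22% in these data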
* = called active by the depositor; . = no result given. Cut-off read from the data, not from the text of the source, unless noted: active = inhibition above about 19%; inactive = the rest.

SMILES	PRMT1 FP inh	HTRA1 inhibitor	TCR CD3 inh	SIAE primary	ATG4B inhibitor	ABHD4 inh	BSA probe FL	TCR-CD3 inh conf	others
O=c1c2c(-c3ccc(Cl)cc3)csc2ncn1/N=C/c1cccc([N+](=O)[O-])c1O	1.8	11.5	30.2*	6.6	-10.2	7.1	-10.5	28.9*
CN1CCC(OC(c2ccccc2)c2ccc(Cl)cc2)C1 (centres undefined)	3.2	3.9	30.7*	2.5	4.5	3.7	-3.1	2.5
Cc1ccc(NC(=O)CN(C)C(=O)c2cccc(-n3cccc3)c2)cc1	-4.1	-18.1	22.4*	-2.0	-0.6	-0.4	-8.7	14.9
CCCc1nc2ccc(Cl)cn2c1Cc1cccc(Cl)c1	6.2	.	-5.7	4.2	.	-10.6	.	.
Cc1ccccc1OCC(=O)NCc1ccccc1	1.2	0.7	8.5	-1.5	-5.7	10.1	.	.
N#Cc1cccc(NC(=O)OC2CC3CC2[C@H]2CCCCN2[C@H]3Cc2ccccc2)c1 (some centres undefined)	1.1	.	.	-1.7	.	2.5	.	.
CC1(C)CC2CC(C)(CN2S(=O)(=O)c2ccc(C(=O)Nc3ccc(S(=O)(=O)N4CCOCC4)cc3)cc2)C1 (centres undefined)	0.6	-75.0	40.6*	-110.7	-11.3	-48.1	23.0*	56.2*
CSc1ccc(C(=O)NCC2CCN(C(=O)C(=O)c3cc4ccccc4o3)CC2)cc1	2.0	.	-3.9	-0.7	.	0.2	.	.
Cc1cccc(-c2cccc3c4c([nH]c23)[C@@H]2C[C@H](N(C)C(=O)NC3CCCCC3)[C@H]([C@H](C)O)C(=O)N2CC4)c1	-2.6	.	.	-4.0	.	-4.4	.	.
COc1ccc(C#CCN(Cc2ccc(OC)cc2OC)C(N)=NC(=O)CCc2ccccc2)cc1	1.0	.	.	-2.9	.	-11.2	.	.
O=[n+]1c2c(n([O-])c3cc(F)c(N4CCCC4)cc31)CCC2	35.5*	3.9	25.4*	-9.2	-2.7	9.0	29.4*	28.4*	PRMT1 inh conf=46.8*
CC(C)(C)c1cc(=O)[nH]c(SCc2ccccc2)n1	-0.4	-9.7	3.1	0.5	1.2	-0.9	.	.
O=C(NCc1ccccn1)c1ccc2c(c1)N(Cc1ccccc1)CCS2	6.5	4.2	-1.5	2.9	2.1	0.1	.	.
COC(=O)[C@]12C[C@H](CC(=O)N3CCN(C(=O)c4ccco4)CC3)C(=O)N(CCc3ccc(OC)c(OC)c3)C1=C[C@H](C(C)C)O[C@@H]2C1CC1	-2.8	.	.	-5.2	.	3.1	.	.
CC(=O)Nc1cccc(C(=O)OC(C)C(=O)N2CCc3ccccc32)c1 (centres undefined)	-4.6	1.8	1.5	0.5	-3.1	1.7	.	.
O=C(NC(NC(=S)Nc1cccc(Cl)c1)C(Cl)(Cl)Cl)OCc1ccccc1 (centres undefined)	0.9	-84.9	24.1*	-19.1	-5.1	-121.8	6.2	4.3
c1coc(-c2ccc3nncn3c2)c1	43.5*	.	35.2*	12.3	.	23.0	-2.7	30.4*	PRMT1 inh conf=39.5*
Cn1nnc(NC(=S)NC(=O)/C=C/c2ccco2)n1	14.6	14.0	19.0*	-2.8	-12.3	20.8	-7.0	-1.1
C=CCn1c(-c2ccccc2)nc(=S)c2c1CC(C)(C)OC2	4.4	3.4	-1.8	0.0	0.4	3.9	.	.
O=[n+]1c2c(n([O-])c3cc(F)ccc31)CCCC2	9.3	10.6	6.3	4.2	-7.1	4.1	.	.
CCc1c(C)sc(NC(=O)OC)c1C(=O)N1CCCCC1	6.6	12.1	19.4*	8.1	-3.8	15.1	20.5	17.1
O=C(O)C1CSC(c2ccco2)N1 (centres undefined)	26.6*	11.1	21.0*	7.5	8.1	14.9	-2.7	16.8	PRMT1 inh conf=32.3*
CC1(C)CC(=O)C(N=Nc2ccc3ncsc3c2)=C(O)C1	4.0	8.9	4.8	4.9	-12.6	3.1	.	.
CN(C)c1ccccc1-c1cc(NC=O)c2ncc(-c3cccc(C(F)(F)F)c3)n2c1	135.4*	.	37.4*	30.7*	.	73.2*	8.8	11.9	PRMT1 inh conf=24.9*
COc1ccccc1CN(Cc1cc2cc(C)ccc2[nH]c1=O)Cc1nnnn1Cc1ccco1	8.8	-39.0	-2.8	-4.5	-16.7	-4.7	.	.
SMILES	PRMT1 FP inh	HTRA1 inhibitor	TCR CD3 inh	SIAE primary	ATG4B inhibitor	ABHD4 inh	BSA probe FL	TCR-CD3 inh conf	others
O=C(NNC(=O)c1ccc2ccccc2c1O)NC1CCCCC1	4.1	20.1	20.4*	16.9	2.8	5.7	-6.5	20.9*
Cc1cccc(NC(=S)Nc2cccc(C)n2)n1	1.5	-8.6	7.2	-5.6	0.6	-2.1	.	.
COC(=O)c1cccc(Nc2cc(C)n(-c3cccc(C(=O)OC)c3)c(=O)c2)c1	1.3	.	3.6	-0.7	.	-2.2	.	.
CCN1CCCCC(NC(=O)Cc2ccccc2)C1=O (centres undefined)	1.1	.	.	-2.0	.	2.1	.	.
COc1ccccc1NC(=O)NNC(=O)c1cc2ccccc2cc1O	0.7	33.0	19.3*	13.3	-2.8	7.8	-5.8	22.8*
O=C(N/N=C/c1sc(=O)[nH]c1-[n+]1ccc2ccccc2c1)c1ccccc1[O-]	95.4*	35.2	33.2*	11.4	4.0	16.1	-9.0	23.9*	PRMT1 inh conf=2.8
O=[n+]1c2c(n([O-])c3cc(F)c(N4CCCC4)cc31)CCCC2	45.7*	-2.1	23.2*	-1.9	-18.4	3.3	29.5*	27.6*	PRMT1 inh conf=47.8*
N#C/C(=C\c1ccc(O)c(O)c1)C(=O)c1ccc(O)c(O)c1	35.2*	33.9	22.9*	11.4	-6.2	23.9	11.6	72.4*	PRMT1 inh conf=18.7
O=C(NCc1ccccc1F)C1CC(=O)N(Cc2ccco2)C1 (centres undefined)	0.3	4.6	42.2*	0.4	.	-9.1	2.9	2.0
COc1ccccc1OC(=O)c1ccc2nsnc2c1	3.3	-6.4	20.6*	-0.3	10.5	-2.2	6.1	4.5
CC(=O)c1cc(-c2ccccc2)n(CC(=O)NCc2ccc(Cl)cc2)c1C	-2.3	.	.	6.6	.	2.1	.	.
Cc1cccc(C(=O)Nc2scc(-c3ccc(Br)cc3)c2C(=O)O)c1	-4.7	-14.6	-2.0	12.2	36.8	-9.5	.	.
C=CCNC(=S)NNc1nc2c(c(=O)[nH]1)C1(CCCC1)Cc1ccccc1-2	12.6	-17.0	-3.3	3.3	-21.5	6.6	.	.
